# Laboratory results published in ChEMBL document CHEMBL1777679, “Discovery and optimization of pyrazoline compounds as B-Raf inhibitors” (Bioorg Med Chem Lett, 2010).
# Biological target: T1, Serine/threonine-protein kinase B-raf (Homo sapiens, UniProt P15056, V600E)
# Experiment: Inhibition of B-Raf V600E mutant-mediated pERK phosphorylation in human A375 cells after 3 hrs by whole cell ELISA assay
# Type: cell-based, A-375
# Details: not given
# Outline: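 A375 human melanoma cells (B-Raf V600E) were seeded overnight and exposed to inhibitor for 3 h. Cells were then fixed, permeabilized and blocked overnight. Detection used anti-phospho-ERK antibody for 1 h, then an HRP conjugate, with tetramethylbenzidine read at OD 650 nm.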
# T1 sequence (P15056 2-766 V600E limits assumed): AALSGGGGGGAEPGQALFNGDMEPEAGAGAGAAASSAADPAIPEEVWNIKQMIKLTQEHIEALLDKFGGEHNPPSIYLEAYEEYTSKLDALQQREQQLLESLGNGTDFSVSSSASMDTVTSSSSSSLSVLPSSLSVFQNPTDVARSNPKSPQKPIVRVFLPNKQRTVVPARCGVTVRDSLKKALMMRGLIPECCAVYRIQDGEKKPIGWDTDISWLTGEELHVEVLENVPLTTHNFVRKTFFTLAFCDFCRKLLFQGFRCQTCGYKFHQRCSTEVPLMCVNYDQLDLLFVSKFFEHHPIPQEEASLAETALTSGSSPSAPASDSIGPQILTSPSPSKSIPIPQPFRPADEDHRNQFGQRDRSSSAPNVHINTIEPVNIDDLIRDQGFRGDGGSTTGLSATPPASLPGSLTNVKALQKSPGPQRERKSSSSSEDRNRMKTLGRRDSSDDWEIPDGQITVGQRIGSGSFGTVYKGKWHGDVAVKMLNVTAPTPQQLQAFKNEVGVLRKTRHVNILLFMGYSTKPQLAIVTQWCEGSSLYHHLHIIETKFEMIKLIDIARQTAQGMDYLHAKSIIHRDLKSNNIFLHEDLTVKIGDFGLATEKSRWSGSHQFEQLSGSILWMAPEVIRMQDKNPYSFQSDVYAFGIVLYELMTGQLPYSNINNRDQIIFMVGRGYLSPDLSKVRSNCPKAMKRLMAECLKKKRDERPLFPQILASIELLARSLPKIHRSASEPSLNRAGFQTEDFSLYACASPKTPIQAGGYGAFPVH
row,SMILES,IC50 [nM]
1,O=C(c1ccc(-c2cccc(CN3CCCC3)c2)s1)N1N=C(c2cccnc2)CC1c1c(O)cccc1F (racemic),41
2,NCc1ccc(-c2ccc(C(=O)N3N=C(c4cccnc4)CC3c3c(O)cccc3F)s2)cc1 (racemic),37
3,O=C(c1ccc(-c2ccc3c(c2)CNCC3)s1)N1N=C(c2cccnc2)CC1c1c(O)cccc1F (racemic),21
4,O=C(c1ccc(-c2ccc3c(c2)CCNC3)s1)N1N=C(c2cccnc2)CC1c1c(O)cccc1F (racemic),34
5,O=C(c1ccc(-c2ccc3c(c2)CNC3)s1)N1N=C(c2cccnc2)CC1c1c(O)cccc1F (racemic),60
6,CC(=O)Nc1cncc(C2=NN(C(=O)c3ccc(-c4ccccn4)s3)C(c3ccccc3O)C2)c1 (racemic),63
7,O=C(c1ccc(-c2ccccn2)s1)N1N=C(c2cncc(CO)c2)CC1c1ccccc1O (racemic),39
8,Nc1cncc(C2=NN(C(=O)c3ccc(-c4ccccn4)s3)C(c3ccccc3O)C2)c1 (racemic),31
9,O=C(c1ccc(-c2ccc3c(c2)CNC3)s1)N1N=C(c2cncc(CO)c2)CC1c1c(O)cccc1F (racemic),120
10,NCc1ccccc1-c1ccc(C(=O)N2N=C(c3cncc(N)c3)CC2c2c(O)cccc2F)s1 (racemic),56
11,Nc1cncc(C2=NN(C(=O)c3ccc(-c4ccccn4)s3)C(c3c(O)cccc3F)C2)c1 (racemic),18
12,O=C(c1ccc(-c2cccc3c2CCNC3)s1)N1N=C(c2cccnc2)CC1c1c(O)cccc1F (racemic),180
13,O=C(c1ccc(-c2ccccn2)s1)N1N=C(c2cccnc2)CC1c1cccc(O)c1 (racemic),> 25000
14,O=C(c1ccc(-c2ccccn2)s1)N1N=C(c2cccnc2)CC1c1c(O)cccc1F (racemic),80
15,O=C(c1ccc(-c2ccccn2)s1)N1N=C(c2cccnc2)CC1c1cccc(F)c1O (racemic),1400
16,Cn1cc(-c2ccc(C(=O)N3N=C(c4cccnc4)CC3c3c(O)cccc3F)s2)cn1 (racemic),55
17,O=C(c1ccco1)N1N=C(c2cccnc2)CC1c1ccccc1O (racemic),1800

# The next lines start with the values.
row,IC50 [nM],SMILES
1,180,O=C(c1ccc(-c2ccccn2)s1)N1N=C(c2cccnc2)CC1c1ccccc1O (racemic)
2,180,NCc1ccccc1-c1ccc(C(=O)N2N=C(c3cncc(F)c3)CC2c2ccccc2O)s1 (racemic)
3,64,NCc1ccccc1-c1ccc(C(=O)N2N=C(c3cncc(N)c3)CC2c2ccccc2O)s1 (racemic)
4,1500,Cc1ccccc1-c1ccc(C(=O)N2N=C(c3cccnc3)CC2c2ccccc2O)s1 (racemic)
5,210,Cc1nc(-c2ccc(C(=O)N3N=C(c4cccnc4)CC3c3ccccc3O)s2)cs1 (racemic)
6,89,Cn1cc(-c2ccc(C(=O)N3N=C(c4cccnc4)CC3c3ccccc3O)s2)cn1 (racemic)
7,140,O=C(c1ccc(-c2ccc(CO)cc2)s1)N1N=C(c2cccnc2)CC1c1ccccc1O (racemic)
8,390,NCc1cccc(-c2ccc(C(=O)N3N=C(c4cccnc4)CC3c3ccccc3O)s2)c1 (racemic)
9,270,NCc1ccccc1-c1ccc(C(=O)N2N=C(c3cccnc3)CC2c2ccccc2O)s1 (racemic)
10,110,O=C(c1ccc(-c2cccc(CN3CCCC3)c2)s1)N1N=C(c2cccnc2)CC1c1ccccc1O (racemic)
11,82,NCc1ccc(-c2ccc(C(=O)N3N=C(c4cccnc4)CC3c3ccccc3O)s2)cc1 (racemic)
12,25,O=C(c1ccc(-c2ccc3c(c2)CNCC3)s1)N1N=C(c2cccnc2)CC1c1ccccc1O (racemic)
13,21,O=C(c1ccc(-c2ccc3c(c2)CCNC3)s1)N1N=C(c2cccnc2)CC1c1ccccc1O (racemic)
14,19,O=C(c1ccc(-c2ccc3c(c2)CNC3)s1)N1N=C(c2cccnc2)CC1c1ccccc1O (racemic)
15,680,O=C(c1ccc(-c2ccccn2)s1)N1N=C(c2cccnc2)CC1c1cc(F)ccc1O (racemic)
16,1400,O=C(c1ccc(-c2ccccn2)s1)N1N=C(c2cccnc2)CC1c1ccc(F)cc1O (racemic)
17,85,NCc1ccccc1-c1ccc(C(=O)N2N=C(c3cccnc3)CC2c2c(O)cccc2F)s1 (racemic)
18,280,"O=C(c1ccc(-c2ccccn2)s1)N1N=C(c2cccnc2)CC1c1ccccc1O (single isomer, unassigned; enantiomer 1)"
19,14000,"O=C(c1ccc(-c2ccccn2)s1)N1N=C(c2cccnc2)CC1c1ccccc1O (single isomer, unassigned; enantiomer 2)"

# Biological target: T1, Serine/threonine-protein kinase B-raf
# Experiment: Inhibition of B-Raf V600E mutant
# Details: not given
# Outline: (§1)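 Raf kinase reaction with biotinylated peptide substrate run 3 h at 30 °C. After a stop step, the mixture is held 2 h on streptavidin-coated flashplates to capture the substrate, and the plates are read by scintillation counting.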
row,SMILES,IC50 [nM]
1,O=C(c1ccc(-c2ccccn2)s1)N1N=C(c2cccnc2)CC1c1ccccc1O (racemic),23

# Biological target: T1, Serine/threonine-protein kinase B-raf
# Experiment: Inhibition of B-Raf V600E mutant after 2 hrs
# Details: in the assay text read “after 3 hrs” for “after 2 hrs”
# Outline: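 Raf kinase activity measured with a biotinylated peptide substrate at 30 °C for 3 h. After the stop step, the mixture was incubated 2 h on a streptavidin-coated flashplate and counts were read by scintillation.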
row,SMILES,IC50 [nM]
1,O=C(c1ccc(-c2cccc(CN3CCCC3)c2)s1)N1N=C(c2cccnc2)CC1c1c(O)cccc1F (racemic),8
2,NCc1ccc(-c2ccc(C(=O)N3N=C(c4cccnc4)CC3c3c(O)cccc3F)s2)cc1 (racemic),3
3,O=C(c1ccc(-c2ccc3c(c2)CNCC3)s1)N1N=C(c2cccnc2)CC1c1c(O)cccc1F (racemic),3
4,O=C(c1ccc(-c2ccc3c(c2)CCNC3)s1)N1N=C(c2cccnc2)CC1c1c(O)cccc1F (racemic),3
5,CC(=O)Nc1cncc(C2=NN(C(=O)c3ccc(-c4ccccn4)s3)C(c3ccccc3O)C2)c1 (racemic),3
6,O=C(c1ccc(-c2ccccn2)s1)N1N=C(c2cncc(CO)c2)CC1c1ccccc1O (racemic),3
7,Nc1cncc(C2=NN(C(=O)c3ccc(-c4ccccn4)s3)C(c3ccccc3O)C2)c1 (racemic),3
8,O=C(c1ccc(-c2ccc3c(c2)CNC3)s1)N1N=C(c2cncc(CO)c2)CC1c1c(O)cccc1F (racemic),3
9,NCc1ccccc1-c1ccc(C(=O)N2N=C(c3cncc(N)c3)CC2c2c(O)cccc2F)s1 (racemic),4
10,Nc1cncc(C2=NN(C(=O)c3ccc(-c4ccccn4)s3)C(c3c(O)cccc3F)C2)c1 (racemic),3
11,O=C(c1ccc(-c2ccccn2)s1)N1N=C(c2cccnc2)CC1c1ccccc1 (racemic),799
12,O=C(c1ccc(-c2ccccn2)s1)N1N=C(c2cccnc2)CC1c1cccc(O)c1 (racemic),670
13,O=C(c1ccc(-c2ccccn2)s1)N1N=C(c2cccnc2)CC1c1c(O)cccc1F (racemic),5
14,O=C(c1ccc(-c2ccccn2)s1)N1N=C(c2cccnc2)CC1c1cccc(F)c1O (racemic),13
15,Cn1cc(-c2ccc(C(=O)N3N=C(c4cccnc4)CC3c3c(O)cccc3F)s2)cn1 (racemic),3

# More lines, now with the values ahead:
row,IC50 [nM],SMILES
1,7,NCc1ccccc1-c1ccc(C(=O)N2N=C(c3cncc(N)c3)CC2c2ccccc2O)s1 (racemic)
2,79,Cc1ccccc1-c1ccc(C(=O)N2N=C(c3cccnc3)CC2c2ccccc2O)s1 (racemic)
3,7,Cc1nc(-c2ccc(C(=O)N3N=C(c4cccnc4)CC3c3ccccc3O)s2)cs1 (racemic)
4,9,Cn1cc(-c2ccc(C(=O)N3N=C(c4cccnc4)CC3c3ccccc3O)s2)cn1 (racemic)
5,5,O=C(c1ccc(-c2ccc(CO)cc2)s1)N1N=C(c2cccnc2)CC1c1ccccc1O (racemic)
6,6,NCc1cccc(-c2ccc(C(=O)N3N=C(c4cccnc4)CC3c3ccccc3O)s2)c1 (racemic)
7,10,NCc1ccccc1-c1ccc(C(=O)N2N=C(c3cccnc3)CC2c2ccccc2O)s1 (racemic)
8,6,O=C(c1ccc(-c2cccc(CN3CCCC3)c2)s1)N1N=C(c2cccnc2)CC1c1ccccc1O (racemic)
9,5,NCc1ccc(-c2ccc(C(=O)N3N=C(c4cccnc4)CC3c3ccccc3O)s2)cc1 (racemic)
10,4,O=C(c1ccc(-c2ccc3c(c2)CNCC3)s1)N1N=C(c2cccnc2)CC1c1ccccc1O (racemic)
11,5,O=C(c1ccc(-c2ccc3c(c2)CCNC3)s1)N1N=C(c2cccnc2)CC1c1ccccc1O (racemic)
12,4,O=C(c1ccc(-c2ccc3c(c2)CNC3)s1)N1N=C(c2cccnc2)CC1c1ccccc1O (racemic)
13,7,O=C(c1ccc(-c2ccccn2)s1)N1N=C(c2cccnc2)CC1c1cc(F)ccc1O (racemic)
14,11,O=C(c1ccc(-c2ccccn2)s1)N1N=C(c2cccnc2)CC1c1ccc(F)cc1O (racemic)
15,7,NCc1ccccc1-c1ccc(C(=O)N2N=C(c3cccnc3)CC2c2c(O)cccc2F)s1 (racemic)

# Biological target: Serine/threonine-protein kinase B-raf (Homo sapiens, UniProt P15056)
# Experiment: Inhibition of B-Raf
# Details: not given
# Outline: as §1
# Serine/threonine-protein kinase B-raf (Homo sapiens, UniProt P15056), sequence (P15056 whole entry): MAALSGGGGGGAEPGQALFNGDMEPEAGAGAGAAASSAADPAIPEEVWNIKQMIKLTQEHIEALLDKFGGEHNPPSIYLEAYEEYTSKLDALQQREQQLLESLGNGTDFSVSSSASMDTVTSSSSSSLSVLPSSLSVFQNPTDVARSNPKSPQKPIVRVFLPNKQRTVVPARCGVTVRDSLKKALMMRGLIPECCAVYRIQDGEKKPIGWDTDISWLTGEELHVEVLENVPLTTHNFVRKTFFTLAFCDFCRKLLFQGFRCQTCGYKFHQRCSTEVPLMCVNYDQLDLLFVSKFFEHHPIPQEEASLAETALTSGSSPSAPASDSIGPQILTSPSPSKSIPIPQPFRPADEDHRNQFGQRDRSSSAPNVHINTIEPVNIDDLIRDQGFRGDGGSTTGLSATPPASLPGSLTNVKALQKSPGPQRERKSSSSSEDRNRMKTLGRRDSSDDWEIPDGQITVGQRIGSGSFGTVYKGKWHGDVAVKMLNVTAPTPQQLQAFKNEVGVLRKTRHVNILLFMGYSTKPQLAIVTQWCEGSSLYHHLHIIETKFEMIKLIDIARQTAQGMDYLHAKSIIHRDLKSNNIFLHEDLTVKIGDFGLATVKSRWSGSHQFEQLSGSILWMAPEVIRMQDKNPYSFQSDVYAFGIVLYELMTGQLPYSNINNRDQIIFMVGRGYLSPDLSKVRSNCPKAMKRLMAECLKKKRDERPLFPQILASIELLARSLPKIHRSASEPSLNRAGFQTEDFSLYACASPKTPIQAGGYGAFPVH
row,SMILES,IC50 [nM]
1,O=C(c1ccc(-c2ccccn2)s1)N1N=C(c2cccnc2)CC1c1ccccc1O (racemic),17

# Test system: not listed separately
# Experiment: AUC in Sprague-Dawley rat at 0.5 to 1 mg/kg, iv and 10 mg/kg, po
# Type: ADME, organism-based
# Details: plasma
# Outline: (§2)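 Male SD rats dosed intravenously at 0.5 mg/kg or 1 mg/kg, or orally at 10 mg/kg. Plasma exposure, clearance and oral bioavailability derived from plasma levels.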
row,SMILES,AUC [µM·h]
1,O=C(c1ccc(-c2ccc3c(c2)CNC3)s1)N1N=C(c2cccnc2)CC1c1c(O)cccc1F (racemic),8.4
2,O=C(c1ccc(-c2cccc3c2CCNC3)s1)N1N=C(c2cccnc2)CC1c1c(O)cccc1F (racemic),26

# Second part, the molecule after the results:
row,AUC [µM·h],SMILES
1,4.9,NCc1ccccc1-c1ccc(C(=O)N2N=C(c3cccnc3)CC2c2ccccc2O)s1 (racemic)
2,0.89,O=C(c1ccc(-c2ccc3c(c2)CNC3)s1)N1N=C(c2cccnc2)CC1c1ccccc1O (racemic)
3,11,NCc1ccccc1-c1ccc(C(=O)N2N=C(c3cccnc3)CC2c2c(O)cccc2F)s1 (racemic)

# Biological target: T1, Serine/threonine-protein kinase B-raf
# Experiment: Inhibition of B-Raf V600E mutant after 3 hrs
# Details: not given
row,SMILES,IC50 [nM]
1,O=C(c1ccc(-c2ccc3c(c2)CNC3)s1)N1N=C(c2cccnc2)CC1c1c(O)cccc1F (racemic),2
2,O=C(c1ccco1)N1N=C(c2cccnc2)CC1c1ccccc1O (racemic),200

# Continued, values first:
row,IC50 [nM],SMILES
1,23,O=C(c1ccc(-c2ccccn2)s1)N1N=C(c2cccnc2)CC1c1ccccc1O (racemic)
2,21,NCc1ccccc1-c1ccc(C(=O)N2N=C(c3cncc(F)c3)CC2c2ccccc2O)s1 (racemic)

# Test system: not listed separately
# Experiment: Clearance in Sprague-Dawley rat at 0.5 to 1 mg/kg, iv and 10 mg/kg, po
# Type: ADME, organism-based
# Details: in vivo
# Outline: as §2
row,SMILES,clearance [mL/min/kg]
1,O=C(c1ccc(-c2ccc3c(c2)CNC3)s1)N1N=C(c2cccnc2)CC1c1c(O)cccc1F (racemic),15
2,O=C(c1ccc(-c2cccc3c2CCNC3)s1)N1N=C(c2cccnc2)CC1c1c(O)cccc1F (racemic),11.7

# Continued, values first:
row,clearance [mL/min/kg],SMILES
1,65,NCc1ccccc1-c1ccc(C(=O)N2N=C(c3cccnc3)CC2c2ccccc2O)s1 (racemic)
2,58.3,O=C(c1ccc(-c2ccc3c(c2)CNC3)s1)N1N=C(c2cccnc2)CC1c1ccccc1O (racemic)
3,26.7,NCc1ccccc1-c1ccc(C(=O)N2N=C(c3cccnc3)CC2c2c(O)cccc2F)s1 (racemic)

# Biological target: RAF proto-oncogene serine/threonine-protein kinase (Homo sapiens, UniProt P04049)
# Experiment: Inhibition of C-Raf
# Details: not given
# RAF proto-oncogene serine/threonine-protein kinase, sequence (P04049 whole entry): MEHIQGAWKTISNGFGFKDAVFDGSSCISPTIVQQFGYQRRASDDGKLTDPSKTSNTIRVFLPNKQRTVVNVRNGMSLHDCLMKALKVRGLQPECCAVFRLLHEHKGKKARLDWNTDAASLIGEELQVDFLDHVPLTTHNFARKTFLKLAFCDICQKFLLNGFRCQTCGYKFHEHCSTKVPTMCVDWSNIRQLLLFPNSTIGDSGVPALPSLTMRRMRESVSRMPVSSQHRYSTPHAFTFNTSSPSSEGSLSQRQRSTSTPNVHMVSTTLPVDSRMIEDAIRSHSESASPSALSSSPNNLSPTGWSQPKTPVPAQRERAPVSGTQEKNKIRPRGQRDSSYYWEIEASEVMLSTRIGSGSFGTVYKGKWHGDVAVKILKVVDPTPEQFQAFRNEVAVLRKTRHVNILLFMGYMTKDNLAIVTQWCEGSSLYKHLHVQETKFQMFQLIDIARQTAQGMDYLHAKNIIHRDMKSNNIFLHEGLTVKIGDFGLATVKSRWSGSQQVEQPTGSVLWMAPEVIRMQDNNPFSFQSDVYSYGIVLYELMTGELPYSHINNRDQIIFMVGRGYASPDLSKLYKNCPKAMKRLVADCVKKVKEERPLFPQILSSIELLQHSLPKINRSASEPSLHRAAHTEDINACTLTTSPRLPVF
row,SMILES,IC50 [nM]
1,O=C(c1ccc(-c2ccccn2)s1)N1N=C(c2cccnc2)CC1c1ccccc1O (racemic),27

# Test system: not listed separately
# Experiment: Aqueous solubility of the compound in 50 mM of potassium phosphate buffer at pH 6.8 by turbidimetric method
# Type: physicochemical
# Details: not given
# Outline: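 Turbidimetric kinetic solubility in 50 mM potassium phosphate buffer, pH 6.8.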
row,SMILES,solubility kinetic [µg/mL]
1,O=C(c1ccc(-c2ccccn2)s1)N1N=C(c2cccnc2)CC1c1ccccc1O (racemic),5.8

# Test system: not listed separately
# Experiment: Bioavailability in Sprague-Dawley rat at 0.5 to 1 mg/kg, iv and 10 mg/kg, po
# Type: ADME, organism-based
# Details: in vivo
# Outline: as §2
row,SMILES,bioavailability [%]
1,O=C(c1ccc(-c2ccc3c(c2)CNC3)s1)N1N=C(c2cccnc2)CC1c1c(O)cccc1F (racemic),37
2,O=C(c1ccc(-c2cccc3c2CCNC3)s1)N1N=C(c2cccnc2)CC1c1c(O)cccc1F (racemic),89

# More lines, now with the values ahead:
row,bioavailability [%],SMILES
1,76,NCc1ccccc1-c1ccc(C(=O)N2N=C(c3cccnc3)CC2c2ccccc2O)s1 (racemic)
2,14,O=C(c1ccc(-c2ccc3c(c2)CNC3)s1)N1N=C(c2cccnc2)CC1c1ccccc1O (racemic)
3,85,NCc1ccccc1-c1ccc(C(=O)N2N=C(c3cccnc3)CC2c2c(O)cccc2F)s1 (racemic)
